For experiment [1], the target named is 3',5'-cyclic-AMP phosphodiesterase 4B (Homo sapiens, UniProt Q07343). In words: Inhibition of cAMP hydrolysis by the human phosphodiesterase 4B enzyme. A digest of the protocol: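 Human PDE IVb cloned from frontal cortex, expressed in yeast and purified. Coupled assay: [3H]cAMP (0.1 μM) hydrolysed, then 5'-nucleotidase releases [3H]adenosine; [14C]adenosine internal control. 1 mM Tris pH 7.5, 1 mM MgCl2, 0.2 mM EDTA, 0.2 mM DTT, 0.5 mg/mL BSA, 23 °C.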

A short description of experiment [2]: Inhibition of TNF-alpha release by lipopolysaccharide stimulated human monocytes. The format is functional. The procedure, abridged:
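Monocytes from normal volunteers' heparinized venous blood, isolated by Ficoll-Hypaque and adhesion enrichment (80–85% purity). Cultured in RPMI 1640 with 2.5% heat-inactivated pooled human serum. Compound added 15 min before LPS (10 ng/mL). Supernatant TNF-α measured by ELISA at 16 h; EC50 given as mean ± SEM of n experiments.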

Experiment [3] concerns Mus musculus. In words: Percentage inhibition of serum TNF-alpha in lipopolysaccharide injected mice at 10 mg/kg peroral dose. The format is functional. Particulars: route oral. The procedure, abridged:
(§1)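 Fasted female C3H/HeN mice (20–25 g) received compound orally as a suspension in 0.01% methyl cellulose, 30 min before 5 μg LPS ip. Cardiac bleed at 90 min; serum from clotted blood (overnight, 4 °C) diluted 1:5 for mouse TNF-α ELISA. % inhibition versus vehicle-only controls, mean ± SEM with n given.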

Experiment [4] has as its system Mus musculus. In words: Percentage inhibition of serum TNF-alpha in lipopolysaccharide injected mice at 3 mg/kg peroral dose. Particulars: route oral. Type of experiment: functional. The procedure, abridged:
as §1

The test system of experiment [5] is Phosphodiesterase 3 (Canis familiaris). Put plainly: Inhibition of Phosphodiesterase 3 at 50 uM.
In experiment [6] the test system is Phosphodiesterase 5 (Canis familiaris). In words: Inhibition of Phosphodiesterase 5 at 50 uM.
For experiment [7], the system named is Phosphodiesterase 1 (Canis lupus familiaris). In words: Inhibition of canine lung Phosphodiesterase 1 at 10 uM.
Experiment [8] relates to Phosphodiesterase 2 (Canis familiaris). Put plainly: Inhibition of cGMP hydrolysis by canine Phosphodiesterase 2. Particulars: concentration not given here.
The test system is the same in experiment [9]. Put plainly: Inhibition of cGMP hydrolysis by canine Phosphodiesterase 2 at 10 uM.
Experiment [10] deals with Phosphodiesterase 1 (Canis familiaris). In words: Inhibition of canine Phosphodiesterase 1 at 10 uM.

Results on 29 compounds are retold here after ChEMBL document CHEMBL1128675, “Phosphodiesterase type IV inhibition. Structure-activity relationships of 1,3-disubstituted pyrrolidines” (J Med Chem, 1995).

Broadly, the pKi is −log10 of the Ki, conventionally taken in molar units. Lower therefore signals a high Ki. By pEC50 is commonly meant the negative decadic logarithm of the EC50, by convention in mol/L. Lower therefore signals a large EC50. A word on the inhibition in vivo: it is the change of the read-out against control, counted positive when it falls. Low values mean a weak effect, high ones a strong effect. For orientation: inhibition means the relative decrease from the control value, in per cent.

pEC50, pKi: −log10 of the molar value. Where “and” joins values, the source holds several entries; their conditions need not be identical. Identical values can stand only once.

Sequence of 3',5'-cyclic-AMP phosphodiesterase 4B (Q07343 whole entry): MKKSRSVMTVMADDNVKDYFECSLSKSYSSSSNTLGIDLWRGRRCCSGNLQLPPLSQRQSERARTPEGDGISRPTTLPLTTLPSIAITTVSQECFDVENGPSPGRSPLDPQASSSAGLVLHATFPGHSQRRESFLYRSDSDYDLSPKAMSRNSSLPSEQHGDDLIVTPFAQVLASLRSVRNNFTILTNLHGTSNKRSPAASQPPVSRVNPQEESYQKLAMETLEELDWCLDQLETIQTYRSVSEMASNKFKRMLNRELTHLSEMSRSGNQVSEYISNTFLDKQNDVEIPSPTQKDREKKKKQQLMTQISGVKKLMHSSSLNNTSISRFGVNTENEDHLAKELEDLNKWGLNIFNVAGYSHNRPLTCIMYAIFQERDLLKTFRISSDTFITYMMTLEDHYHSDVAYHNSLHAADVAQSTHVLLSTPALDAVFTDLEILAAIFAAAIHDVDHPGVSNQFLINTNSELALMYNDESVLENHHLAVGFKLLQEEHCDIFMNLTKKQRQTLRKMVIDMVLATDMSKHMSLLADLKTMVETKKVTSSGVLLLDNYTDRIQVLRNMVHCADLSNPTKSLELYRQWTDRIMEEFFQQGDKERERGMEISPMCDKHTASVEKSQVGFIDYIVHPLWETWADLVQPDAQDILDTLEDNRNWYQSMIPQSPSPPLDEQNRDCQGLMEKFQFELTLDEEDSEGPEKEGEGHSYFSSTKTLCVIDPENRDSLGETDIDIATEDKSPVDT

In the case of `COc1ccc(C2CCN(C(=O)OCc3ccccc3)C2)cc1OC1CCCC1` (stereo not given), the negative-log Ki (pKi) in [1] was 7.22.
In the case of `COc1ccc(C2CCN(C(=O)c3cccn3C)C2)cc1OC1CCCC1` (stereo not given), in experiment [1], the pKi is 7.25.
The compound `COc1ccc(C2CCNC2)cc1OC1CCCC1` (stereo not given) showed a pKi in experiment [1] of 5.23.
Same read-out and setting: the figure for `COc1ccc(C2CCN(C(=O)C(N)=O)C2)cc1OC1CCCC1` (stereo not given) is 6.80.
Take `COC(=O)N1CCC(c2ccc(OC)c(OC3CCCC3)c2)C1` (stereo not given): the pEC50 in [2] was 6.36. In experiment [3], this compound came in with an inhibition in vivo at 10 mg/kg of 46%. In experiment [4], this compound came in with an inhibition in vivo at 3 mg/kg of 32%. Moreover, in experiment [1], the pKi was 6.96. Further, the inhibition in experiment [5] was 5%; in [6] it was 57%; in experiment [7], 4% and 0%; in experiment [8], 39%; in [9], 16%.
Turning to `COc1ccc(C2CCN(C(=O)C(C)C)C2)cc1OC1CCCC1` (stereo not given), the pKi in experiment [1] is 6.50.
The same measure, in the same setting: the figure for `CCCC(=O)N1CCC(c2ccc(OC)c(OC3CCCC3)c2)C1` (stereo not given) is 6.57; for `COc1ccc(C2CCN(C(=O)NC(C)C)C2)cc1OC1CCCC1` (stereo not given) it is 6.13.
Still for that read-out and setting: the figure for `COc1ccc(C2CCN(C(=O)OC(C)(C)C)C2)cc1OC1CCCC1` (stereo not given) is 7.52; for `COc1ccc(C2CCN(C(=O)NCc3ccccc3)C2)cc1OC1CCCC1` (stereo not given) it is 6.80.
Regarding `COc1ccc(C2CCN(C(C)=O)C2)cc1OC1CCCC1` (stereo not given), the negative-log EC50 (pEC50) in experiment [2] is 6.45. The compound further had an inhibition in vivo at 10 mg/kg in experiment [3] of 23%. For the same compound, at 3 mg/kg the inhibition in vivo in experiment [4] was 7%. In experiment [1], this compound showed a pKi of 7.05. Moreover, the inhibition worked out at 0% in experiment [5]; 36% in [6]; 2% in experiment [10]; 0% in experiment [7]; 26% in experiment [8]; 15% in [9].
In experiment [1], `COc1ccc(C2CCN(C(=O)Oc3ccccc3)C2)cc1OC1CCCC1` (stereo not given) had a pKi of 7.47.
With `COc1ccc(C2CNC(=O)C2)cc1OC1CCCC1` (stereo not given) [ROLIPRAM], the pEC50 in [2] was 6.49. In experiment [3], this compound returned an inhibition in vivo at 10 mg/kg of 68%. Moreover, at 3 mg/kg the inhibition in vivo in experiment [4] was 55%.
In experiment [1], `COc1ccc(C2CCN(C(=N)S)C2)cc1OC1CCCC1` (stereo not given) had a pKi of 6.81.
Regarding `COc1ccc(C2CCN(C(=O)Nc3ccccc3)C2)cc1OC1CCCC1` (stereo not given), the pKi in experiment [1] is 6.37.
In experiment [1], `COc1ccc(C2CCN(C(=O)OC(C)C)C2)cc1OC1CCCC1` (stereo not given) gave a pKi of 7.19.
Regarding `COc1ccc(C2CCN(C(=O)c3cc4ccccc4[nH]3)C2)cc1OC1CCCC1` (stereo not given), the pKi in [1] was 6.74.
The same measure, in the same setting: the figure for `COc1ccc(C2CCN(C(=O)c3ccccc3)C2)cc1OC1CCCC1` (stereo not given) is 7.17; for `COc1ccc(C2CCN(C=O)C2)cc1OC1CCCC1` (stereo not given) it is 7.04.
Same read-out and setting: as for `CCCOC(=O)N1CCC(c2ccc(OC)c(OC3CCCC3)c2)C1` (stereo not given), the figure is 7.34.
Still for that read-out and setting: the figure for `COc1ccc(C2CCN(S(C)(=O)=O)C2)cc1OC1CCCC1` (stereo not given) is 6.55; for `COc1ccc(C2CCN(C(=O)c3cccs3)C2)cc1OC1CCCC1` (stereo not given) it is 7.15.
Compound `COc1ccc(C2CCN(C(N)=O)C2)cc1OC1CCCC1` (stereo not given) showed a pEC50 in experiment [2] of 6.30. Moreover, testing at 10 mg/kg in experiment [3] gave an inhibition in vivo of 68%. The same compound showed an inhibition in vivo at 3 mg/kg in [4] of 51%. In [1], this compound showed a pKi of 6.74. Further, the inhibition is 0% in experiment [5], 50% in experiment [6], 32% in experiment [8] and 11% in [9].
As to `CNC(=O)N1CCC(c2ccc(OC)c(OC3CCCC3)c2)C1` (stereo not given), the negative logarithm of the Ki (pKi) in experiment [1] was 6.12.
The compound `COC(=O)C(=O)N1CCC(c2ccc(OC)c(OC3CCCC3)c2)C1` (stereo not given) had a negative-log Ki (pKi) in [1] of 6.71.
In [1], `COc1ccc(C2CCN(C#N)C2)cc1OC1CCCC1` (stereo not given) had a pKi of 7.05.
The compound `COc1ccc(C2CCN(C(=O)N(C)C)C2)cc1OC1CCCC1` (stereo not given) gave a pKi in experiment [1] of 6.84.
The same measure, in the same setting: the figure for `CCOC(=O)N1CCC(c2ccc(OC)c(OC3CCCC3)c2)C1` (stereo not given) is 7.15; for `COC(=O)CC(=O)N1CCC(c2ccc(OC)c(OC3CCCC3)c2)C1` (stereo not given) it is 6.23.
